From ChEMBL document CHEMBL1649579, “A novel tryptophanyl-tRNA synthetase gene confers high-level resistance to indolmycin” (2009)
In brackets after ≈: the same amount, converted by molar mass.

Key:
Format in all cases: functional
Streptomyces coelicolor [1] = experiment: Antimicrobial activity against Streptomyces coelicolor B725 harboring trpRS2 ORF after 48 hrs; conditions: B725, 48 h
How it was run: (§1)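 Agar MIC in S. coelicolor trpRS1-null strain B725. Each ORF is cloned into pIJ10257 under the constitutive ermE* promoter for equalized expression. Growth is on Difco nutrient agar with indolmycin at the indicated concentrations, 30C, 48 h. MIC is the concentration that inhibits growth.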

Streptomyces coelicolor [2] = experiment: Antimicrobial activity against Streptomyces coelicolor B725 harboring trpRS1 ORF after 48 hrs; conditions: B725, 48 h; how it was run: as §1
Streptomyces griseus = experiment: Antimicrobial activity against Streptomyces griseus after 48 hrs
How it was run: (§2)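 Indolmycin MIC on Difco nutrient agar containing the indicated indolmycin concentrations. Spores are grown at 30C for 48 h. MIC is the lowest indolmycin concentration that prevents growth after 2 days.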

Streptomyces coelicolor [3] = experiment: Antimicrobial activity against Streptomyces coelicolor B725 harboring trpRS2 G(-13)T/L9F locus after 48 hrs; conditions: B725, 48 h
How it was run: (§3)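 Agar MIC in trpRS1-null S. coelicolor B725 carrying the trpRS2 locus (93 nt upstream to 96 nt downstream of the ORF, with or without point mutations) […]. Plates are Difco nutrient agar with indicated indolmycin levels, read for growth after 48 h at 30C.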

Streptomyces coelicolor [4] = experiment: Antimicrobial activity against Streptomyces coelicolor B725 harboring trpRS2 C(-17)A/H48Q locus after 48 hrs; conditions: B725, 48 h; how it was run: as §3
Streptomyces coelicolor [5] = experiment: Antimicrobial activity against Streptomyces coelicolor B725 harboring trpRS2 C(-17)A locus after 48 hrs; conditions: B725, 48 h; how it was run: as §3
Streptomyces coelicolor [6] = experiment: Antimicrobial activity against Streptomyces coelicolor B725 harboring trpRS2 C(-17)A/L9F locus after 48 hrs; conditions: B725, 48 h; how it was run: as §3
Streptomyces coelicolor [7] = experiment: Ratio of MIC for Streptomyces coelicolor B725 harboring trpRS2 C(-17)A locus to MIC for Streptomyces coelicolor B725
How it was run: (§4)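 Fold increase is the indolmycin MIC of each construct-bearing B725 strain (ermE* promoter) divided by the MIC of the parent trpRS1-null B725. Both MICs come from Difco nutrient agar plates containing indolmycin, read for growth after 2 days at 30C.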

Streptomyces coelicolor [8] = experiment: Antimicrobial activity against Streptomyces coelicolor B725 harboring trpRS2 locus after 48 hrs; conditions: B725, 48 h; how it was run: as §3
Streptomyces coelicolor [9] = experiment: Ratio of MIC for Streptomyces coelicolor B725 harboring trpRS2 C(-17)A/H48Q locus to MIC for Streptomyces coelicolor B725; how it was run: as §4
Streptomyces coelicolor [10] = experiment: Antimicrobial activity against trpRS1 deficient Streptomyces coelicolor B725 after 48 hrs; conditions: B725, 48 h; how it was run: as §2
Streptomyces coelicolor [11] = experiment: Ratio of MIC for Streptomyces coelicolor B725 harboring trpRS2 Q13K mutant ORF to MIC for Streptomyces coelicolor B725; how it was run: as §4
Streptomyces coelicolor [12] = experiment: Antimicrobial activity against Streptomyces coelicolor B725 harboring trpRS2 L9F mutant ORF after 48 hrs; conditions: B725, 48 h; how it was run: as §1
Streptomyces coelicolor [13] = experiment: Ratio of MIC for Streptomyces coelicolor B725 harboring trpRS2 L9F/Q13K mutant ORF to MIC for Streptomyces coelicolor B725; how it was run: as §4
Streptomyces coelicolor [14] = experiment: Antimicrobial activity against Streptomyces coelicolor B725 harboring trpRS2 Q13K mutant ORF after 48 hrs; conditions: B725, 48 h; how it was run: as §1
Streptomyces coelicolor [15] = experiment: Antimicrobial activity against Streptomyces coelicolor B725 harboring trpRS2 G(-13)T/H48Q locus after 48 hrs; conditions: B725, 48 h; how it was run: as §3
Streptomyces coelicolor [16] = experiment: Ratio of MIC for Streptomyces coelicolor B725 harboring trpRS2 L9F/H48Q mutant ORF to MIC for Streptomyces coelicolor B725; how it was run: as §4
Streptomyces coelicolor [17] = experiment: Antimicrobial activity against Streptomyces coelicolor B725 harboring trpRS2 H48N mutant ORF after 48 hrs; conditions: B725, 48 h; how it was run: as §1
Streptomyces coelicolor [18] = experiment: Ratio of MIC for Streptomyces coelicolor B725 overexpressing tryptophanyl-tRNA synthetase gene to MIC for Streptomyces coelicolor B725; how it was run: as §4
Streptomyces coelicolor [19] = experiment: Ratio of MIC for Streptomyces coelicolor B725 harboring trpRS2 ORF to MIC for Streptomyces coelicolor B725; how it was run: as §4
Streptomyces coelicolor [20] = experiment: Antimicrobial activity against Streptomyces coelicolor B725 harboring trpRS2 G(-13)T locus after 48 hrs; conditions: B725, 48 h; how it was run: as §3
Streptomyces coelicolor [21] = experiment: Ratio of MIC for Streptomyces coelicolor B725 harboring trpRS2 C(-17)A/L9F locus to MIC for Streptomyces coelicolor B725; how it was run: as §4
Streptomyces coelicolor [22] = experiment: Antimicrobial activity against Streptomyces coelicolor B725 harboring trpRS2 H48Q mutant ORF after 48 hrs; conditions: B725, 48 h; how it was run: as §1
Streptomyces coelicolor [23] = experiment: Ratio of MIC for Streptomyces coelicolor B725 harboring trpRS2 G(-13)T locus to MIC for Streptomyces coelicolor B725; how it was run: as §4
Streptomyces avermitilis = experiment: Antimicrobial activity against Streptomyces avermitilis harboring trpRS1 homolog after 48 hrs; how it was run: as §2
Streptomyces coelicolor [24] = experiment: Antimicrobial activity against Streptomyces coelicolor B725 harboring trpRS2 L9F/Q13K mutant ORF after 48 hrs; conditions: B725, 48 h; how it was run: as §1
Streptomyces coelicolor [25] = experiment: Ratio of MIC for Streptomyces coelicolor B725 harboring trpRS2 H48N mutant ORF to MIC for Streptomyces coelicolor B725; how it was run: as §4
Streptomyces coelicolor [26] = experiment: Ratio of MIC for Streptomyces coelicolor B725 harboring trpRS2 G(-13)T/H48Q locus to MIC for Streptomyces coelicolor B725; how it was run: as §4
Streptomyces coelicolor [27] = experiment: Ratio of MIC for Streptomyces coelicolor B725 harboring trpRS2 G(-13)T/L9F locus to MIC for Streptomyces coelicolor B725; how it was run: as §4
Streptomyces coelicolor [28] = experiment: Antimicrobial activity against Streptomyces coelicolor B725 harboring trpRS2 L9F/H48Q mutant ORF after 48 hrs; conditions: B725, 48 h; how it was run: as §1
Streptomyces coelicolor [29] = experiment: Antimicrobial activity against wild-type Streptomyces coelicolor after 48 hrs; how it was run: as §2
Streptomyces coelicolor [30] = experiment: Ratio of MIC for Streptomyces coelicolor B725 harboring trpRS2 L9F mutant ORF to MIC for Streptomyces coelicolor B725; how it was run: as §4
Streptomyces coelicolor [31] = experiment: Ratio of MIC for Streptomyces coelicolor B725 harboring trpRS2 H48Q mutant ORF to MIC for Streptomyces coelicolor B725; how it was run: as §4
Streptomyces coelicolor [32] = experiment: Ratio of MIC for Streptomyces coelicolor B725 harboring trpRS2 locus to MIC for Streptomyces coelicolor B725; how it was run: as §4

## CNC1=NC(=O)[C@H]([C@H](C)c2c[nH]c3ccccc23)O1 [INDOMYCIN]
Streptomyces coelicolor [1]
  MIC: 0.25 µg/mL (≈ 0.972 µM)
Streptomyces coelicolor [2]
  MIC: 10 µg/mL (≈ 38.9 µM)
Streptomyces griseus
  MIC: 15 µg/mL (≈ 58.3 µM)
Streptomyces coelicolor [3]
  MIC: 12 µg/mL (≈ 46.6 µM)
Streptomyces coelicolor [4]
  MIC: > 75 µg/mL
Streptomyces coelicolor [5]
  MIC: 2 µg/mL (≈ 7.77 µM)
Streptomyces coelicolor [6]
  MIC: 5 µg/mL (≈ 19.4 µM)
Streptomyces coelicolor [7]
  fold change (FC): 8
Streptomyces coelicolor [8]
  MIC: 0.25 µg/mL (≈ 0.972 µM)
Streptomyces coelicolor [9]
  fold change (FC): >300
Streptomyces coelicolor [10]
  MIC: 0.25 µg/mL (≈ 0.972 µM)
Streptomyces coelicolor [11]
  fold change (FC): 12
Streptomyces coelicolor [12]
  MIC: 5 µg/mL (≈ 19.4 µM)
Streptomyces coelicolor [13]
  fold change (FC): 32
Streptomyces coelicolor [14]
  MIC: 3 µg/mL (≈ 11.7 µM)
Streptomyces coelicolor [15]
  MIC: > 75 µg/mL
Streptomyces coelicolor [16]
  fold change (FC): >300
Streptomyces coelicolor [17]
  MIC: > 75 µg/mL
Streptomyces coelicolor [18]
  fold change (FC): 60
Streptomyces coelicolor [19]
  fold change (FC): 1
Streptomyces coelicolor [20]
  MIC: 5 µg/mL (≈ 19.4 µM)
Streptomyces coelicolor [21]
  fold change (FC): 20
Streptomyces coelicolor [22]
  MIC: > 75 µg/mL
Streptomyces coelicolor [23]
  fold change (FC): 20
Streptomyces avermitilis
  MIC: 5 µg/mL (≈ 19.4 µM)
Streptomyces coelicolor [24]
  MIC: 8 µg/mL (≈ 31.1 µM)
Streptomyces coelicolor [25]
  fold change (FC): >300
Streptomyces coelicolor [26]
  fold change (FC): >300
Streptomyces coelicolor [27]
  fold change (FC): 48
Streptomyces coelicolor [28]
  MIC: > 75 µg/mL
Streptomyces coelicolor [29]
  MIC: > 150 µg/mL
Streptomyces coelicolor [30]
  fold change (FC): 20
Streptomyces coelicolor [31]
  fold change (FC): >300
Streptomyces coelicolor [32]
  fold change (FC): 1
